Results: publication PMC10692362 (Acta Pharmaceutica Sinica. B, 2023)
Changes are numbered by the printed parent chain.

Experiments:
MCF-7 cells = test: Cell viability assay; format: cell-based, human
T-47D^D538G cells = test: Cell viability assay; format: cell-based, human; settings: Homo sapiens, 72 h, read-out: T-47D^D538G IC50
T-47D^Y537S cells = test: Cell viability assay; format: cell-based, human; settings: Homo sapiens, 72 h, read-out: T-47D^Y537S IC50
ERβ = ERβ (Homo sapiens, UniProt Q92731); test: ER transcriptional activity; format: cell-based
ERα C530S mutant = biological target: T1, ERα C530S mutant (Homo sapiens, UniProt P03372, C530S); test: Transcriptional activity; format: cell-based
T1 sequence (P03372 1-595 C530S): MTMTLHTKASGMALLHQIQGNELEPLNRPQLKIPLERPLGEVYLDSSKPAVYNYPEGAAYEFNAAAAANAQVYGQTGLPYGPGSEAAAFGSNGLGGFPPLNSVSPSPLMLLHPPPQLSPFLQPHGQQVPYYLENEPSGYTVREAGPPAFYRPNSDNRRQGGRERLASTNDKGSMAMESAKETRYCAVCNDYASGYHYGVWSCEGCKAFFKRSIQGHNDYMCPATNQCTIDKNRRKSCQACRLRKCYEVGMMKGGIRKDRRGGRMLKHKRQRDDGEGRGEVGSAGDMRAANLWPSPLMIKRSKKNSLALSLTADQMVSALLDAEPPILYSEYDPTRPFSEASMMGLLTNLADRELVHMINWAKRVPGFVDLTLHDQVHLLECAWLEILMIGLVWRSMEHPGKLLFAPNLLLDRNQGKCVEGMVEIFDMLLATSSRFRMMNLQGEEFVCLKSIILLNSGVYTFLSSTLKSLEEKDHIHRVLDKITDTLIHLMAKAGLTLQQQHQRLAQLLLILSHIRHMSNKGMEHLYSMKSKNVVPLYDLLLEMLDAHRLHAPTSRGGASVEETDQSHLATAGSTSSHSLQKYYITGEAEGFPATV

ERα [1] = biological target: T2, ERα (Homo sapiens, UniProt P03372); test: Immunoblot analysis of ERα degradation in T-47D cells; format: cell-based; settings: 5 μmol/L over 12 h
T2 sequence (P03372 1-595): T1 sequence (P03372 1-595 C530S) with S530C

ERα Y537S = biological target: T3, ERα Y537S (Homo sapiens, UniProt P03372, Y537S); test: Immunoblot analysis of ERα degradation in T-47D^Y537S cells; format: cell-based; settings: 5 μmol/L over 12 h
T3 sequence (P03372 1-595 Y537S): T1 sequence (P03372 1-595 C530S) with S530C, Y537S

ERα [2] = test: Immunoblot analysis of ERα degradation across ERα^WT and ERα^MUT BC cell lines; format: cell-based, human; settings: 5 μmol/L 29c with 10 μmol/L MG-132
[3] = test system: ERα^WT and ERα^MUT BC cell lines (MCF-7, LCC-2, T-47D, T-47D^D538G, T-47D^Y537S); test: Apoptosis by flow cytometry; format: cell-based, human; settings: 5 μmol/L, 48 h
PK studies in mice = format: in vivo, BALB/c female mice
Summary of the method: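 Female BALB/c mice (n = 3/group) were dosed iv at 2 mg/kg in DMSO/PEG400/β-cyclodextrin/saline (5:40:10:45), ip at 4 mg/kg in DMSO/PEG400/saline (5:40:55), or po at 20 mg/kg in corn oil/DMSO (95:5). Blood was sampled at […]. Plasma was deproteinised with MeCN and analysed by LC/MS/MS, with three plasma samples per time point.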

[4] = female, BALB/c, mouse, plasma, ip, 4 mg/kg
[5] = female, BALB/c, mouse, plasma, iv, 2 mg/kg
[6] = female, BALB/c, mouse, plasma, po, 20 mg/kg

Sequence of ERβ (Q92731 whole entry): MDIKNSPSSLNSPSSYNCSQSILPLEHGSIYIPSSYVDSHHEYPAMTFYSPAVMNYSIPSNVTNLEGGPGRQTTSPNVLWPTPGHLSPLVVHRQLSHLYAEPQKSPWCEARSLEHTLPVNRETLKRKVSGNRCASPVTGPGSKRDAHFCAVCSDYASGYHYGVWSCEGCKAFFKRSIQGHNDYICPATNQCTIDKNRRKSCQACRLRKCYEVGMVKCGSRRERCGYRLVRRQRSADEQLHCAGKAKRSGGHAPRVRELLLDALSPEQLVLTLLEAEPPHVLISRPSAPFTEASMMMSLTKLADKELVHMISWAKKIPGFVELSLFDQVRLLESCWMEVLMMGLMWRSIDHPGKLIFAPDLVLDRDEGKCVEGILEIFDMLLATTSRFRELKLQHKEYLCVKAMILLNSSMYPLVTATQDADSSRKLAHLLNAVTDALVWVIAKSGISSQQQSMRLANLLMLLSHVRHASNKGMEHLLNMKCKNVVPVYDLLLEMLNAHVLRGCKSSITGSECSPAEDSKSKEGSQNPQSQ

## CC(C)=CC(=O)Nc1ccc(C2=C(c3ccc(O)cc3)C3OC2CC3S(=O)(=O)N(CC(F)(F)F)c2ccc(O)cc2)cc1 (stereo not drawn) [Compound 29c, N-(4-(3-(4-Hydroxyphenyl)-5-(N-(4-hydroxyphenyl)-N-(2,2,2-trifluoroethyl)sulfamoyl)-7-oxabicyclo[2.2.1]hept-2-en-2-yl)phenyl)-3-methylbut-2-enamide]
MCF-7 cells
  fold higher potency than 4-OHT, MCF-7: 12 fold
MCF-7 cells; Homo sapiens, MCF7, 72 h, read-out: MCF-7 IC50
  IC50: 56 ± 4 nM
MCF-7 cells; compared with fulvestrant
  fold higher potency than Ful, MCF-7: 2.5 fold
T-47D^D538G cells
  IC50: 1910 ± 180 nM
T-47D^Y537S cells
  IC50: 880 ± 150 nM
ERβ; control as 0%, 10 nmol/L E2 as 100%
  Agonist mode ERβ Eff (%E2): 19 ± 1 %E2
ERβ; with 10 nmol/L 17β-estradiol
  Antagonist mode ERβ Eff (%E2): 27 ± 2 %E2
ERα C530S mutant
  IC50: 290 nM
ERα C530S mutant; ERα C530S mutant, HEK-293T
  Agonist mode ERα C530S Eff (%E2): 2 ± 1 %E2
  Antagonist mode ERα C530S Eff (%E2): 33 ± 2 %E2
ERα C530S mutant; HEK-293T^C530S cells, compared with wild type
  Effect of C530S mutation on antagonistic activity: decreased
ERα [1]
  ERα degradation time course, T-47D: completely degraded
ERα Y537S
  ERα degradation time course, T-47D^Y537S: completely degraded
ERα [2]
  ERα degradation with proteasome inhibitor: lost its ability to degrade ERα
[3]
  Induction of apoptosis: significantly induced apoptosis
PK studies in mice; [4]
  AUC: 960 ng·h/mL
  Cmax: 352 ng/mL
  Tmax: 0.167 h
  half-life: 6.38 h
PK studies in mice; [5]
  AUC: 1210 ng·h/mL
  Cmax: 1420 ng/mL
  Tmax: 0.083 h
  Vd: 4.5 L/kg
  clearance: 27.7 mL/min/kg
  half-life: 2.77 h
PK studies in mice; [6]
  AUC: 360 ng·h/mL
  Cmax: 153 ng/mL
  Tmax: 0.5 h
  half-life: 5.81 h
PK studies in mice; mice
  Oral bioavailability: insufficient oral bioavailability
